In ChEMBL document CHEMBL4024710, “Discovery of novel 1,2,3,4-tetrahydrobenzo[4, 5]thieno[2, 3-c]pyridine derivatives as potent and selective CYP17 inhibitors” (Eur J Med Chem, 2017):

How the values were obtained:
[1] = target: T1, Steroid 17-alpha-hydroxylase/17,20 lyase (Rattus norvegicus, UniProt P11715); experiment: Inhibition of CYP17 in Sprague-Dawley rat testes microsomes using 17-alpha hydroxyprogesterone as substrate and NADPH as cofactor pretreated for 5 mins followed by substrate and cofactor addition after 60 mins by LC/Ms analysis; set-up: species or system Testis
T1 sequence (P11715 whole entry): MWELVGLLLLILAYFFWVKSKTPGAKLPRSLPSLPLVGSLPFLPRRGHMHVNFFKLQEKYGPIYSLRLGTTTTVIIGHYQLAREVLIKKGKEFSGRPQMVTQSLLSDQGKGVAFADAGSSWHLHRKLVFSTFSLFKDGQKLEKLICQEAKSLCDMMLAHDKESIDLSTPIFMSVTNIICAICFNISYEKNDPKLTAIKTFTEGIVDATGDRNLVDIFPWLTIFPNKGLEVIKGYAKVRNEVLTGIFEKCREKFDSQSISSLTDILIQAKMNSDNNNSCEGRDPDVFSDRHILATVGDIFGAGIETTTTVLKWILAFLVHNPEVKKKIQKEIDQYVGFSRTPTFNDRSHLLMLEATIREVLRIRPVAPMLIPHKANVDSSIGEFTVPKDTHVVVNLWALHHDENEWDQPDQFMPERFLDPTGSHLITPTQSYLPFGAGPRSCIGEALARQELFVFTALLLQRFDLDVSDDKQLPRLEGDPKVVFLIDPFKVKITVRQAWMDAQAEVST
Outline: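 Rat testis microsomes from male SD rats weighing 220–250 g, prepared at 4 °C by differential centrifugation (9000 g, then 105,000 g pellet). 2 µg protein in 0.05 M phosphate pH 7.5 preincubated with inhibitor 5 min at 25 °C. Started with 10 µM 17α-hydroxyprogesterone plus 4.2 mM NADPH, 60 min at 25 °C, stopped with methanol. Androstenedione measured by LC/MS; IC50 is the mean of at least three experiments.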

[2] = target: T2, Steroid 17-alpha-hydroxylase/17,20 lyase (Homo sapiens, UniProt P05093); experiment: Inhibition of recombinant human CYP17 expressed in human A549 cell membranes using 17-alpha hydroxyprogesterone as substrate and NADPH as cofactor pretreated for 5 mins followed by substrate and cofactor addition after 60 mins by LC/MS analysis
T2 sequence (P05093 whole entry): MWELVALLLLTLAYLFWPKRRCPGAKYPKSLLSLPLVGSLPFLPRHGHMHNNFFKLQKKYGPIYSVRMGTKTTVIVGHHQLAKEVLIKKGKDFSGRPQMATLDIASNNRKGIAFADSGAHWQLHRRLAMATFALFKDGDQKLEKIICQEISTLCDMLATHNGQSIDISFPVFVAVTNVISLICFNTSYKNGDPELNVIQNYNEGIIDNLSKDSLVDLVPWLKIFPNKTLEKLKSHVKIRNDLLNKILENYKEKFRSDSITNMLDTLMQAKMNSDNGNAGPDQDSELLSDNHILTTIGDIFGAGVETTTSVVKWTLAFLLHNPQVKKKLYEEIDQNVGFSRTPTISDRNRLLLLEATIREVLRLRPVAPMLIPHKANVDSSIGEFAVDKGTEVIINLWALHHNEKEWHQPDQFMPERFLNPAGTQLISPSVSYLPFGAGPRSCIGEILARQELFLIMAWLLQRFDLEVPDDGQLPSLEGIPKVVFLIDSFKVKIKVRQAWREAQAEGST
Outline: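 Enzyme source was purified membranes of A549 cells expressing human CYP17 from an adenoviral vector. 2 µg membrane protein in 0.05 M phosphate pH 7.5 with inhibitor, preincubated 5 min at 25 °C. Reaction started with 10 µM 17α-hydroxyprogesterone and 4.2 mM NADPH, run 60 min at 25 °C, methanol stop. Androstenedione quantified by LC/MS; IC50 is the mean of at least three experiments.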

Cytochrome P450 3A4 = Cytochrome P450 3A4 (Homo sapiens, UniProt P08684); experiment: Inhibition of human hepatic CYP3A4; type: ADME
Chain of Cytochrome P450 3A4 (P08684 whole entry): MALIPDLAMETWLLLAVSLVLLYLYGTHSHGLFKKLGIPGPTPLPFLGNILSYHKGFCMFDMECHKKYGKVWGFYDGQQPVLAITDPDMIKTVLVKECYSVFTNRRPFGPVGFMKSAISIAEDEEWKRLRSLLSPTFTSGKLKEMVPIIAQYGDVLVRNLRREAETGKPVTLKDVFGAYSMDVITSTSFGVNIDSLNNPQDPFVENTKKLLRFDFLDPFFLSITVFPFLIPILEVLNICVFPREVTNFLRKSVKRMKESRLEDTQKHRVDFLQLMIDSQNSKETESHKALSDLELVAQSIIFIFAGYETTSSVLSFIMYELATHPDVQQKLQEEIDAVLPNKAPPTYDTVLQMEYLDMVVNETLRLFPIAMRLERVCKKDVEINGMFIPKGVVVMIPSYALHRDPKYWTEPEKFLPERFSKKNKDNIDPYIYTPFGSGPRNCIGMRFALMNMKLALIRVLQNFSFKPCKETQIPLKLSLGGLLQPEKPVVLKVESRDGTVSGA

CYP1A2 [3] = target: T3, CYP1A2 (Homo sapiens, UniProt P05177); experiment: Inhibition of human hepatic CYP1A2 at 1 uM relative to control; type: ADME
T3 sequence (P05177 whole entry): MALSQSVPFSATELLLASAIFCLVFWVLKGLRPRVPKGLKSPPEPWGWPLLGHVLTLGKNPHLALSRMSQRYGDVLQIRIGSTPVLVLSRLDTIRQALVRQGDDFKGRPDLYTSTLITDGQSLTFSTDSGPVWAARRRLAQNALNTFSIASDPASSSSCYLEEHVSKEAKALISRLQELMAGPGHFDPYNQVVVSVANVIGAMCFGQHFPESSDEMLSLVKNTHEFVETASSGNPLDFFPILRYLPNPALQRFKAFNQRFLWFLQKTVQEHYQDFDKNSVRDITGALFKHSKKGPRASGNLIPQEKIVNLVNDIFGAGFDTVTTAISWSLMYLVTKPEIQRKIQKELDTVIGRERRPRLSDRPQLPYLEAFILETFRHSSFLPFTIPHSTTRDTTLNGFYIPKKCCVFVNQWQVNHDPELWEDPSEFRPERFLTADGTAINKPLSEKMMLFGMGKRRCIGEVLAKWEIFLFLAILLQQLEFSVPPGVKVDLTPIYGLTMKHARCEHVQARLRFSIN

CYP1A2 [4] = target: T3, CYP1A2; experiment: Inhibition of human hepatic CYP1A2 at 10 uM relative to control; type: ADME
CYP2C9 [5] = target: T4, CYP2C9 (Homo sapiens, UniProt P11712); experiment: Inhibition of human hepatic CYP2C9 at 1 uM relative to control; type: ADME
T4 sequence (P11712 whole entry): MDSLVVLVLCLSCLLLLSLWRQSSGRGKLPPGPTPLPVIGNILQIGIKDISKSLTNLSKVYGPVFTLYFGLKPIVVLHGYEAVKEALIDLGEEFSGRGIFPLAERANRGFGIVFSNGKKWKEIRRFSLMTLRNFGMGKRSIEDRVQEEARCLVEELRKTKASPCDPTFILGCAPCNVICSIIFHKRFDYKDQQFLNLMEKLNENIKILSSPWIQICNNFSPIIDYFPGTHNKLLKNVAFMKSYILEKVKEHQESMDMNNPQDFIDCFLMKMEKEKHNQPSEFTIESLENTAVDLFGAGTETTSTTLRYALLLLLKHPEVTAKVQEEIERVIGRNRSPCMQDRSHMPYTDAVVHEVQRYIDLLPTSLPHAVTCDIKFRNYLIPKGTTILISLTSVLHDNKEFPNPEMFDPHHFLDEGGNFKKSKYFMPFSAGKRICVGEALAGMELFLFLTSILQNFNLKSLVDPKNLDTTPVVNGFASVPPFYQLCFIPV

CYP2C9 [6] = target: T4, CYP2C9; experiment: Inhibition of human hepatic CYP2C9 at 10 uM relative to control; type: ADME
CYP2C19 [7] = target: T5, CYP2C19 (Homo sapiens, UniProt P33261); experiment: Inhibition of human hepatic CYP2C19 at 1 uM relative to control; type: ADME
T5 sequence (P33261 whole entry): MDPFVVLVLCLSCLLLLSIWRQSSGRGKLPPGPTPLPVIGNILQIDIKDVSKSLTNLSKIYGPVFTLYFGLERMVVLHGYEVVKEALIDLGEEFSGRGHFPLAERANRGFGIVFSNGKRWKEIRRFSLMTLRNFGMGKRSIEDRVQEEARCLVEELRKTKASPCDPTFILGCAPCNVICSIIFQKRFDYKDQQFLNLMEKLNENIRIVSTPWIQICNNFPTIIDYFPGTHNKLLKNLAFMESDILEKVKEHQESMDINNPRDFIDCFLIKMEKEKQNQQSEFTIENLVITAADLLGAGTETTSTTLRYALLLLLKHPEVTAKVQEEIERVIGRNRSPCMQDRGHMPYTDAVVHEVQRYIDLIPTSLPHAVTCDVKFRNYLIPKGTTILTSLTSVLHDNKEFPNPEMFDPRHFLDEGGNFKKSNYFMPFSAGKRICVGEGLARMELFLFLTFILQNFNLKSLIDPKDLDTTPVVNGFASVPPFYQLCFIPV

CYP2C19 [8] = target: T5, CYP2C19; experiment: Inhibition of human hepatic CYP2C19 at 10 uM relative to control; type: ADME
CYP2D6 [9] = target: T6, CYP2D6 (Homo sapiens, UniProt P10635); experiment: Inhibition of human hepatic CYP2D6 at 1 uM relative to control; type: ADME
T6 sequence (P10635 whole entry): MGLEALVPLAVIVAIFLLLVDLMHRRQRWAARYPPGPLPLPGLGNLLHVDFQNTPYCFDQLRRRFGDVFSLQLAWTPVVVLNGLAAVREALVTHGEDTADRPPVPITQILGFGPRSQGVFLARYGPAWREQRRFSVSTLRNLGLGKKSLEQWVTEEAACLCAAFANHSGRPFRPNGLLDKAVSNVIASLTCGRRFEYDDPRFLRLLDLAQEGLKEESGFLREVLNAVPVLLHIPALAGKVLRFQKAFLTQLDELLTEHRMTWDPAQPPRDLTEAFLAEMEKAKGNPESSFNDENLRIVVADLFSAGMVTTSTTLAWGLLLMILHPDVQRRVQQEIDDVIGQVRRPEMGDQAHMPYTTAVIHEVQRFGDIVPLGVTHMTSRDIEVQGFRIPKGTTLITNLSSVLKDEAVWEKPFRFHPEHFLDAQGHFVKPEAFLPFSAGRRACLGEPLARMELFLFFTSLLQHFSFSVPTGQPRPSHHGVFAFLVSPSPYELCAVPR

CYP2D6 [10] = target: T6, CYP2D6; experiment: Inhibition of human hepatic CYP2D6 at 10 uM relative to control; type: ADME

For `Fc1ccc2sc3c(c2c1)CCN(Cc1cncnc1)C3`, the IC50 [1] was 80.6 nM.
`CC(C)c1ccncc1CN1CCc2c(sc3ccc(F)cc23)C1` gave an IC50 [1] of 535 nM.
`O=C(c1cccnc1)N1CCc2c(sc3ccc(F)cc23)C1` showed an IC50 [1] greater than 1000 nM.
For `COc1ccc2sc3c(c2c1)CCN(Cc1cccnc1)C3`, the IC50 [1] was greater than 1000 nM.
For `CC(C)(C)OC(=O)Nc1ccc2sc3c(c2c1)CCN(Cc1cccnc1)C3`, the IC50 [1] was greater than 1000 nM.
Compound `Fc1ccc2sc3c(c2c1)CCN(Cc1cnccc1Br)C3` has an IC50 [1] of 75.8 nM.
For `Fc1ccc2sc3c(c2c1)CCN(Cc1ccncc1)C3`, the IC50 [1] was greater than 1000 nM.
For `Cc1cncc(CN2CCc3c(sc4ccc(F)cc34)C2)c1`, the IC50 [1] was 121 nM.
Compound `c1cncc(CN2CCc3c([nH]c4ccccc34)C2)c1` has an IC50 [1] of 229 nM.
`Fc1ccc2sc3c(c2c1)CCN(Cc1cncc2ccccc12)C3` showed an IC50 [1] of 390 nM.
`Fc1cncc(CN2CCc3c(sc4ccc(F)cc34)C2)c1` was tested, and the IC50 [1] was 56.5 nM, the IC50 [2] was 45.4 nM and the IC50 (Cytochrome P450 3A4) was 9030 nM. It also gave an inhibition at 1 µM (CYP1A2 [3]) of 10.6%, an inhibition at 10 µM (CYP1A2 [4]) of 69.5% and an inhibition at 1 µM (CYP2C9 [5]) of 0%. For the same compound, the inhibition at 10 µM (CYP2C9 [6]) was 51.6%, the inhibition at 1 µM (CYP2C19 [7]) was 5.3% and the inhibition at 10 µM (CYP2C19 [8]) was 61.3%. It also gave an inhibition at 1 µM (CYP2D6 [9]) of 50.8% and an inhibition at 10 µM (CYP2D6 [10]) of 62.5%.
Work on `CNC(=O)c1ccc2sc3c(c2c1)CCN(Cc1cccnc1)C3` yielded an IC50 [1] greater than 1000 nM.
With `Oc1ccc2sc3c(c2c1)CCN(Cc1cccnc1)C3` the IC50 [1] was 20.9 nM, the IC50 [2] was 23.7 nM and the IC50 (Cytochrome P450 3A4) was 5280 nM. It also gave an inhibition at 1 µM (CYP1A2 [3]) of 25.4%, an inhibition at 10 µM (CYP1A2 [4]) of 71.2% and an inhibition at 1 µM (CYP2C9 [5]) of 0%. The inhibition at 10 µM (CYP2C9 [6]) was 17.5%, the inhibition at 1 µM (CYP2C19 [7]) was 7.9% and the inhibition at 10 µM (CYP2C19 [8]) was 71.6%. It also gave an inhibition at 1 µM (CYP2D6 [9]) of 1.3% and an inhibition at 10 µM (CYP2D6 [10]) of 18.9%.
`Fc1ccc2sc3c(c2c1)CCN(Cc1cnccc1-c1ccccc1)C3` gave an IC50 [1] greater than 1000 nM.
